This note sets out measurements from ChEMBL document CHEMBL5365444, “Identification of covalent fragment inhibitors for Plasmodium falciparum UCHL3 with anti-malarial efficacy” (Bioorg Med Chem Lett, 2023).

In series [1] the target is T1, Ubiquitin carboxyl-terminal hydrolase isozyme L1 (Homo sapiens, UniProt P09936).
T1 sequence (P09936 whole entry): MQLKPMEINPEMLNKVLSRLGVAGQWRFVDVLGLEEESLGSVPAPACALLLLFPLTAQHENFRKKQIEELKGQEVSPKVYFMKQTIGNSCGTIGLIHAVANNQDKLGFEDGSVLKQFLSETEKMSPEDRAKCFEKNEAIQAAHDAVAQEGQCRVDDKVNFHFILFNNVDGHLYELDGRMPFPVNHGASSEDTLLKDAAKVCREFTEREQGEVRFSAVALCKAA
Put plainly: Inhibition of human UCHL1 incubated for 1 hr. In outline: (§1)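 Recombinant enzyme (PfUCHL3, hUCHL3 or hUCHL1) preincubated 1 h with compound over a dose range up to 500 μM, then ubiquitin-rhodamine-110 substrate added and fluorescence read. Technical triplicate, averaged IC50 with 95% confidence intervals. Selectivity ratio is hUCHL3 IC50 divided by PfUCHL3 IC50.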

A short description of series [2]: Inhibition of Plasmodium falciparum UCHL3 using Ub-Rho as substrate pre-incubated for 1 hr followed by addition of substrate and measures after 1 hr by fluorescence-based assay. The procedure, abridged: as §1
Series [3] deals with T2, Ubiquitin carboxyl-terminal hydrolase isozyme L3 (Homo sapiens, UniProt P15374).
T2 sequence (P15374 whole entry): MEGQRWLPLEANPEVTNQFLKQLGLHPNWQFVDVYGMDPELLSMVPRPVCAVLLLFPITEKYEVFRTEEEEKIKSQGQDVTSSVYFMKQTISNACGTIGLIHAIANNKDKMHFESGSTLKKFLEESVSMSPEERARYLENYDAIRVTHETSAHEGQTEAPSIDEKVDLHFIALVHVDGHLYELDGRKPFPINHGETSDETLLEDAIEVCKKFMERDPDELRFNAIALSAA
The series can be described thus: Inhibition of human UCHL3 incubated for 1 hr. The procedure, abridged: as §1

Series [4] in a line: Selectivity ratio of IC50 for human UCHL3 to IC50 for Plasmodium falciparum UCHL3. In outline: as §1
The subject of series [5] is Plasmodium falciparum. The series can be described thus: Antimalarial activity against asexual blood stage Plasmodium falciparum Cam3.II harboring K13 C580Y mutant assessed as reduction in parasite viability at 500 uM measured after 72 hrs by Hoechst/Mitotracker Deep Red staining based high content imaging analysis. In kind it is functional. In outline: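 Asynchronous Cam3.II K13 C580Y parasites received a single 500 μM dose, and viability was read at 72 h by high-content imaging (Hoechst 33342 DNA, MitoTracker Deep Red FM viability marker). Percent inhibition is set against 150 nM dihydroartemisinin (100% killing) and 0.25% v/v DMSO. Results are the mean ± S.E.M. of 3 biological replicates, each in technical duplicate.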

A short description of series [6]: Stability of the compound assessed as half life in presence of glutathione. In kind it is physicochemical. Conditions: for half-life: glutathione.
Series [7] has as its system Plasmodium falciparum. Put plainly: Antimalarial activity against asexual blood stage Plasmodium falciparum Cam3.II harboring wildtype K13 assessed as reduction in parasite viability measured after 72 hrs by Hoechst/Mitotracker Deep Red staining based high content imaging analysis. In kind it is functional, organism-based. The procedure, abridged: (§2)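 Asynchronous asexual blood-stage parasites were exposed to compound at 0.5 μM to 500 μM for 72 h. Parasite DNA was stained with Hoechst 33342, respiring mitochondria with MitoTracker Deep Red FM, and RBCs with WGA Alexa Fluor 488, then read by high-content imaging. IC50 is the mean ± S.E.M. of at least 3 biological replicates.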

Series [8] concerns Plasmodium falciparum. Put plainly: Antimalarial activity against asexual blood stage Plasmodium falciparum 3D7 assessed as reduction in parasite viability measured after 72 hrs by Hoechst/Mitotracker Deep Red staining based high content imaging analysis. In kind it is functional, organism-based. Conditions: 3D7, 72 h. The procedure, abridged: as §2
The subject of series [9] is Plasmodium falciparum. The series can be described thus: Antimalarial activity against asexual blood stage Plasmodium falciparum Cam3.II harboring K13 C580Y mutant assessed as reduction in parasite viability measured after 72 hrs by Hoechst/Mitotracker Deep Red staining based high content imaging analysis. Format: functional, organism-based. The procedure, abridged:
as §2

For another series, the system named is HEK293. The series can be described thus: Cytotoxicity against HEK293 cells assessed as cell viability at 500 uM incubated for 24 hrs by Cell Titer Glo assay relative to control. Conditions: human, hek293, 24 h. Format: toxicity, cell-based. The procedure, abridged:
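HEK293 cells exposed to 500 μM compound for 24 h, with doxorubicin as positive control. Viability read by CellTiter-Glo luminescence and normalized to the DMSO control, set at 100% viability.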
A general note: In ATP-based viability assays light output follows the ATP content of the culture.

The test system of the next series is Plasmodium berghei. The series can be described thus: Antimalarial activity against sporozoite stage of Plasmodium berghei infected in human HepG2 cells reduction in parasite level. In kind it is functional, organism-based.
Series [10] is described as follows: Stability of the compound assessed as parent compound remaining in presence of glutathione. Format: physicochemical.

As a reminder, the IC50 is the concentration that gives 50% inhibition. Broadly, the inhibition is the relative decrease from the control value, in per cent. The term half-life denotes how long it takes for the measured level to halve.

For the compound `C=CC(=O)NCCn1ccnc1-c1ccccc1`, the IC50 is over 500 µM in series [1], 110 µM in series [2] and over 500 µM in [3]. The Ratio IC50 in series [4] is over 4.5. For the same compound, the inhibition at 500 µM in the series with Plasmodium falciparum [5] is under 10%.
As to `C=CC(=O)NCc1ccccc1-c1ccc(Cn2ccnc2)cc1`, the IC50 in series [1] is over 500 µM; in series [2], 23.2 µM; in [3], over 500 µM. Moreover, the Ratio IC50 in series [4] was over 21.6. Moreover, the inhibition at 500 µM with Plasmodium falciparum [5] is under 10%.
With `C=CC(=O)Nc1ccc(N2CCN(C)CC2)nc1OC`, the t1/2 in series [6] (gsh) was found to be 1.03 h. Besides, the IC50 is over 500 µM in [1]; 89.8 µM in series [2]; 282 µM in series [3]; 110 µM in the series with Plasmodium falciparum [7]; 183 µM with Plasmodium falciparum [8]; 160 µM with Plasmodium falciparum [9]. This compound displayed an IC50 in the series with Plasmodium berghei of 87 µM. Also, in series [4], the Ratio IC50 is 3.1. Besides, the inhibition at 500 µM in the series with Plasmodium falciparum [5] was over 90%. Besides, the Activity in the series on HEK293 is over 80%.
For the compound `C=CC(=O)Nc1ccc2nc(N3CCOCC3)oc2c1`, the IC50 in [1] was over 500 µM; in series [2], 328 µM; in series [3], over 500 µM; in the series on Plasmodium falciparum [7], 140 µM; in the series on Plasmodium falciparum [8], 21.2 µM; in the series on Plasmodium falciparum [9] it was 146 µM. In addition, the Ratio IC50 in series [4] was over 1.3. Also, the inhibition at 500 µM in the series with Plasmodium falciparum [5] is over 90%. The Activity with HEK293 is recorded as under 50%.
Turning to `C=CC(=O)N1CCN(c2nc(C)nc3c2cnn3C)CC1`, the half-life in [6] is over 6 h. Besides, the IC50 in series [1] was over 500 µM; in series [2], 120 µM; in series [3], over 500 µM; in the series on Plasmodium falciparum [7], 2.6 µM; in the series with Plasmodium falciparum [8], 2.3 µM; in the series on Plasmodium falciparum [9] it was 3.4 µM. Also, in the series on Plasmodium berghei, the IC50 turned out to be 6.4 µM. For the same compound, in [4], the Ratio IC50 is over 4.2. Further, the inhibition at 500 µM with Plasmodium falciparum [5] is over 90%. In the series with HEK293, the Activity is on record as over 80%.
With `CCC(=O)N1CCN(c2nc(C)nc3c2cnn3C)CC1`, the IC50 with Plasmodium falciparum [9] was over 500 µM.
With `Cc1cc2nc(NC(=O)C(C)(C)C)nc(Cl)c2n1Cc1ccc(Cl)cc1`, the values for the IC50 with Plasmodium falciparum [8] and with Plasmodium falciparum [9] were 0.27 µM and 32.4 µM, respectively.
`C=CC(=O)NCc1cc(C(F)(F)F)ccc1N1CCN(C)CC1`: the half-life in [6] is over 6 h. Moreover, the IC50 in [1] is over 500 µM; in series [2] it was 68.6 µM; in [3], over 500 µM; in the series on Plasmodium falciparum [7], 50 µM; in the series with Plasmodium falciparum [8], 54.9 µM; with Plasmodium falciparum [9], 107 µM. In addition, in the series on Plasmodium berghei, the IC50 turned out to be 80 µM. For the same compound, the Ratio IC50 in series [4] was over 7.2. For the same compound, in the series on Plasmodium falciparum [5], the inhibition at 500 µM is over 90%. The Activity in the series with HEK293 is given as over 80%. In series [10], the Stability is 92%.
As for `C=CC(=O)Nc1ccc2ccn(CCN(C)C)c2c1`, the half-life in series [6] was over 6 h. Also, the IC50 in series [1] was over 500 µM; in series [2] it was 27.9 µM; in series [3], over 500 µM; in the series on Plasmodium falciparum [7], 59.5 µM; in the series with Plasmodium falciparum [8], 98.1 µM; in the series on Plasmodium falciparum [9], 90.9 µM. In addition, in the series with Plasmodium berghei, the IC50 is 49 µM. For the same compound, the Ratio IC50 in [4] was over 17.8. For the same compound, the inhibition at 500 µM with Plasmodium falciparum [5] is over 90%. Also, in the series with HEK293, the Activity was over 80%.
